Screening results as filed in PubChem.
Many of the other results were omitted from the sample, so hits are more common in it than they were.
Cl transport mod – modulates chloride dependent transport by human KCC2; KCC2 cells, thallium flux FluoZin-2 fluorescence; B-score of Tl+ flux slope (higher = more flux/activation; lower = inhibition) at 10 µM; 190,000 tested, 2.2% active;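 active = thallium flux slope and its plate-corrected score both differing from the plate sample mean at a set confidence after two filtering rounds, in either direction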;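 also: slope of fluorescence scaled to starting intensity during 10 to 20 s after thallium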
Dynein cargo inh – dynein cargo transport inhibition; z-score, hits read low; AID 1381; 220,000 tested, 0.47% active; 3617.4 mouse cells, GR-EGFP nuclear translocation imaging; test concentration mostly 20 µM; stimulated with dexamethasone, 1 µM; active compounds read low;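 active = plate z-score of nuclear minus cytoplasmic receptor signal below a set negative limit, without overly bright fluorescence or cell loss, cut at about -3.5 in these data, passing the limit was not always enough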;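 also: z-score of nuclear minus cytoplasmic ring GR-EGFP intensity difference per well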
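Buffer or medium: tetracycline-free induction medium containing charcoal-stripped FBS / Reagent: dexamethasone agonist, 1.0 µM final, for 30 min / Technique: automated 10x imaging of fixed Hoechst-stained cells / Times: induction 48 h, compound 1 h, agonist 30 min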
pCIP destab – compounds decreasing mouse p/CIP protein stability; Q05BA5; F442A p/CIP-EGFP cells, EGFP fluorescence, 16 h; decrease of EGFP signal, % at 10 µM; 290,000 tested, 0.01% active;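 active = EGFP signal decrease of at least 30% at 10 µM or well 3 SD below plate mean, unless failing retest; inactive = the rest, including hits failing retest or dose response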
V-ATPase pH – yeast V-ATPase proton transport regulation by pHLuorin. S. cerevisiae, pHLuorin cytosolic pH fluorescence. response, % at 10 µM. 350,000 tested, 0.37% active; in the data active = response mostly above about 7.3%, no sharp cut-off; inactive = mostly below about 5.4%; also: actives read high
ABCB6 inh MLPCN – human ABCB6 transporter inhibition. K562-ABCB6 porphyrin accumulation, flow cytometry, 1 h; active compounds read low. fluorescence ratio to DMSO, % at 10 µM. Q9NP58. 360,000 tested, 0.19% active. AID 602162;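 active = fluorescence ratio to DMSO below 75%, the collection mean minus 3 SD; inconclusive = too few cells collected in the well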;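 also: signal is porphyrin accumulated inside mitochondria; lower ratio means ABCB6 inhibition with less porphyrin fluorescence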
Target sequence (Q9NP58 whole entry, looked up): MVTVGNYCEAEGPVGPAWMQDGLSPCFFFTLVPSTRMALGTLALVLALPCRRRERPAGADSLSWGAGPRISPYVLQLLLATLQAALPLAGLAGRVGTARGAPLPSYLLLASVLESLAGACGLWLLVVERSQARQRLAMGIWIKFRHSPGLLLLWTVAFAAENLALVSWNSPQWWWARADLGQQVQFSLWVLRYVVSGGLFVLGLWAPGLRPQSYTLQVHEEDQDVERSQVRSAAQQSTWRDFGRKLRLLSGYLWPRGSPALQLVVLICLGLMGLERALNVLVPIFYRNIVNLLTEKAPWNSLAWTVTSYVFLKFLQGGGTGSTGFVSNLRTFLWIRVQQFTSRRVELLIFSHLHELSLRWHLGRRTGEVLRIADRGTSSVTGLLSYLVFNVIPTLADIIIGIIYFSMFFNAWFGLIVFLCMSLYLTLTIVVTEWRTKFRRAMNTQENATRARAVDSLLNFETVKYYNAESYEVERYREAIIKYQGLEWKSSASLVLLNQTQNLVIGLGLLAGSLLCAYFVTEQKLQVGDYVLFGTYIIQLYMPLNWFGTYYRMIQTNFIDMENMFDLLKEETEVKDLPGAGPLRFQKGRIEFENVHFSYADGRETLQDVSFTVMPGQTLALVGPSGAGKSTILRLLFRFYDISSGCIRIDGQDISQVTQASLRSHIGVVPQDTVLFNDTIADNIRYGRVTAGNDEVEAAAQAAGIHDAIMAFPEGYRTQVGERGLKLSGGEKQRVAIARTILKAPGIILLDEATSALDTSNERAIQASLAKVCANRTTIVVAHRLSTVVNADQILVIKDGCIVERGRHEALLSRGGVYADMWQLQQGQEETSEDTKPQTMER
KCC2 sec1 – KCC2 (human) modulation, secondary assay. HEK293-KCC2, thallium flux, FluoZin2 fluorescence; active compounds read high. AID 1713. normalised thallium flux (F/F0 slope) at 10 µM. shares compounds with Cl transport mod. 3,700 tested, 15% active;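 active = thallium flux slope above the same plate's solvent-only control mean plus 3 SD; inconclusive = the two replicate wells disagree; inactive = no significant difference from solvent-only control wells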
KCC2 bumet counter – thallium flux persisting under bumetanide in KCC2 cells, counter-screen secondary assay; shares compounds with Cl transport mod; HEK293-KCC2 + bumetanide/ouabain, thallium flux FluoZin2; active compounds read high; normalized thallium flux at 10 µM; 3,700 tested, 49% active;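 active = thallium entry rate above the same plate's blocked-transporter control wells by more than 3 SD; inconclusive = the two repeat wells disagree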;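 also: raw slope of fluorescence over initial fluorescence between 10 and 20 s after thallium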
KCC2 secondary2 – confirmation of human KCC2 transport modulators. 3,700 tested, 23% active. shares compounds with Cl transport mod. normalized thallium flux at 10 µM. HEK293-KCC2, thallium flux FluoZin2 fluorescence; actives lie on both sides; F/F0 rise rate, 10–20 s post-thallium;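 active = thallium flux slope more than 3 SD above or below the plate's solvent-only control mean, mostly below; inconclusive = the two repeat wells disagreed; inactive = no significant shift from solvent-only controls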
HEK293 Tl flux – acts in parental HEK cells, KCC2 counter-screen. thallium flux rate (normalised fluorescence) at 10 µM. HEK293 parental cells, thallium flux FluoZin2, ouabain; baseline-ratio fluorescence slope, 10–20 s after thallium. 3,700 tested, 46% active. shares compounds with Cl transport mod;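 active = thallium flux rate significantly above the same plate's solvent-only control wells, beyond their mean plus 3 SD; inconclusive = the two replicate wells gave conflicting results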
KCC2 retest ouab – confirmation of human KCC2 modulators with ouabain. shares compounds with Cl transport mod. HEK293-KCC2, thallium flux FluoZin2 fluorescence; bidirectional: low = inhibitor, high = activator. raw Tl+ flux slope (below DMSO = inhibition, above = activation) at 10 µM. 3,700 tested, 48% active. AID 1717;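 active = thallium flux slope beyond 3 SD from same-plate DMSO control mean in most replicates, usually higher, sometimes lower; inconclusive = repeat tests gave conflicting results; inactive = no significant difference from controls in most replicates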;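 also: slope of initial-normalized fluorescence between seconds 10 and 20 after thallium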
HEK counter2 – acts in parental HEK cells, second KCC2 counter-screen | thallium flux slope at 10 µM | AID 1718 | 3,700 tested, 33% active | HEK293 parental, thallium flux FluoZin-2 fluorescence slope | shares compounds with Cl transport mod;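 active = thallium flux slope above the same plate's solvent-control mean plus 3 SD in both duplicate wells; inconclusive = duplicate wells that disagreed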;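 also: run without ouabain in cells lacking the KCC2 cotransporter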
Hits are given with their value; i = inactive; ? = inconclusive; nt = not tested or not shown.

SMILES | Cl transport mod | Dynein cargo inh | pCIP destab | V-ATPase pH | ABCB6 inh MLPCN | KCC2 sec1 | KCC2 bumet counter | KCC2 secondary2 | HEK293 Tl flux | KCC2 retest ouab | HEK counter2
CCN1C[C@@H]2[C@@H]3C(=O)N(Cc4ccccc4)C(=O)[C@@H]3[C@](Cc3ccccc3)(C1=O)N2C(=O)c1ccc(Cl)cc1 | nt | nt | nt | i | i | nt | nt | nt | nt | nt | nt
Cc1nnc(SCC(=O)c2cc(C)n(-c3ccc4c(c3)OCO4)c2C)s1 | -3.3 | i | i | i | i | ? | 0.0031 | i | ? | i | i
CCCn1c(=S)[nH]c2cc(Cl)ccc21 | 55 | i | i | i | i | 0.042 | 0.088 | 0.049 | 0.047 | 0.051 | 0.045
CCOC(=O)c1cc(C#N)c(NCc2ccccc2)nc1C | i | i | i | i | i | nt | nt | nt | nt | nt | nt
Cc1cnc2cc(Cl)ccc2c1SCC(=O)O | i | i | i | i | i | nt | nt | nt | nt | nt | nt
O=C1COc2ccc(C(=O)CSc3nc4ccccc4c(=O)n3-c3ccc(Cl)c(Cl)c3)cc2N1 | 2.5 | i | i | i | i | ? | 0.019 | i | 0.01 | i | ?
O=C(NC1CCN(Cc2ccccc2)C1)c1cc(COc2ccc(F)cc2F)on1 (stereo not given) | nt | i | i | i | i | i | i | ? | i | i | i
Cc1nc(-c2ccc(F)cc2)c(CC(=O)N(C)CC(=O)Nc2cccc(F)c2)s1 | nt | nt | nt | i | i | nt | nt | nt | nt | nt | nt
O=C(COC(=O)C1CC1)Nc1c(Cl)cccc1C(F)(F)F | nt | nt | nt | i | i | nt | nt | nt | nt | nt | nt
Cc1ccc(/C=N/n2cc(-c3ccccc3)[nH]c2=S)s1 | 33 | i | i | i | i | 0.024 | 0.068 | i | 0.056 | 0.058 | 0.019
N#CC1=C(S)N=C(N)C(c2nc(-c3ccccc3)cs2)C12CCCC2 (stereo not given) | i | i | i | i | i | nt | nt | nt | nt | nt | nt
CN(C)c1ccc(NC(=O)c2sc(SCC(=O)Nc3nccs3)nc2N)cc1 | 14 | i | i | i | i | i | 0.013 | i | 0.012 | ? | 0.014
O=C(CSc1nc2cc(Cl)ccc2c(=O)n1Cc1ccco1)Nc1ccc(S(=O)(=O)N2CCOCC2)cc1 | 4.4 | i | i | i | i | i | 0.014 | i | 0.018 | ? | 0.015
COc1ccc(C)cc1NS(=O)(=O)c1cccc2nonc12 | 6.5 | i | i | i | i | i | 0.019 | i | i | i | ?
Cc1onc(-c2c(F)cccc2Cl)c1C(=O)NCc1ccccn1 | -4.9 | i | i | i | i | ? | ? | ? | i | i | i
CC(NC(=O)Cc1cccs1)c1ccc2c(c1)OCO2 (stereo not given) | 1.7 | i | i | i | i | i | i | i | i | i | i
CCOc1cc(OCC)cc(C(=O)NC(=S)Nc2cccc(C(F)(F)F)c2)c1 | 3.3 | i | i | i | i | i | 0.014 | i | 0.013 | ? | 0.014
Cc1ccc(-c2nc(CC(=O)Nc3cccc(S(=O)(=O)NC4=NCCC4)c3)cs2)cc1 | nt | nt | nt | i | i | nt | nt | nt | nt | nt | nt
CCOC(=O)N1CCN(c2c(NCCN3CCN(Cc4ccccc4)CC3)c(=O)c2=O)CC1 | i | i | i | i | i | nt | nt | nt | nt | nt | nt
Cc1onc(-c2ccccc2Cl)c1C(=O)NCCN1Cc2ccccc2C1=O | nt | i | i | i | i | i | i | i | i | i | i
COC(=O)c1ccc(CSc2nc3ccccc3c(=O)n2CC(C)C)o1 | 7.6 | i | i | i | i | i | 0.018 | i | 0.017 | ? | 0.017
NS(=O)(=O)c1ccc(NC(=O)NC2CCCCC2)cc1 | 3.2 | i | i | i | i | i | i | i | i | i | i
